Measured values from different studies.
PBRM1 bromodomain: Protein polybromo-1, bromodomain (PBRM1, Homo sapiens, UniProt Q86U86)
PBRM1 BD2: Protein polybromo-1, BD2 (PBRM1, Homo sapiens, UniProt Q86U86)
BRD2 BD1: Bromodomain-containing protein 2, BD1 (BRD2, Homo sapiens, UniProt P25440)
ALDH2: Aldehyde dehydrogenase, mitochondrial (ALDH2, Homo sapiens, UniProt P05091)

C[S+]([O-])c1ccc(-c2nc(-c3ccncc3)c(-c3ccc(F)cc3)[nH]2)cc1 (centres unmarked)
ΔTm (PBRM1 bromodomain; thermal stability, DSF; 10 µM): 1.33 °C

O=c1nc2n(c3cccc(Cl)c13)CC/C2=C\c1ccccc1
ΔTm (PBRM1 BD2; thermal stability, DSF; 100 µM): -6.11 °C

Oc1ccc(-c2nc(-c3ccncc3)c(-c3ccc(F)cc3)[nH]2)cc1
ΔTm (BRD2 BD1; thermal stability, DSF; 10 µM): 1.18 °C

NS(=O)(=O)c1ccc(Nc2nc(-c3ccc(F)cc3)c3ccccc3n2)cc1
remaining binding (BRD2 BD1; binding, competition with immobilised ligand; 1 µM): 4%

CCC(/C=C1\CCn2c1nc(=O)c1ccc(O)cc12)CC
ΔTm (PBRM1 BD2; thermal stability, DSF; 100 µM): 3.49 °C

Cc1oc2cc3oc(=O)c(C)c(C)c3cc2c1C
remaining activity (ALDH2; enzyme activity, inhibitor, absorbance; 10 µM): 20.7%

CCCN1CCCn2c1nc1c2c(=O)n(C)c(=O)n1C
inhibition (Adenosine receptor A2b (ADORA2B, Homo sapiens, UniProt P29275); ligand displacement, radioligand; 10 µM, cell membranes): 1%

CCC/C=C1\CCn2c1nc(=O)c1c(Cl)cccc12
ΔTm (PBRM1 bromodomain; thermal stability, DSF; 100 µM): 11 °C

Nc1ncnc2occ(-c3ccc(NC(=O)Nc4cc(C(F)(F)F)ccc4F)cc3)c12
remaining signal (Casein kinase I isoform alpha-like (CSNK1A1L, Homo sapiens, UniProt Q8N752); cell-free assay; 20 µM): 39%

O=[N+]([O-])OCC(CO[N+](=O)[O-])O[N+](=O)[O-]
Km (ALDH2; enzyme activity, substrate): ~20 µM

CCCOc1ccc(OC)c(F)c1C(=O)c1ccc(C(=O)N[C@@H]2CNC[C@H]2NC(=O)c2ccc3[nH]ncc3c2)cc1
remaining activity (Serine/threonine-protein kinase N2 (PKN2, Homo sapiens, UniProt Q16513); enzyme activity, inhibitor; 50 nM): 78%

CN(C)C1CCN(CC#Cc2nn(C3CCCC3)c3nc(NCc4ccccc4)ncc23)C1 (centres unmarked)
inhibition (Serine/threonine-protein kinase Sgk1 (SGK1, Homo sapiens, UniProt O00141); enzyme activity, inhibitor, FRET; 0.1 µM): 6%

CC(C)(O)[C@H]1CC[C@H](Nc2ccc3ncc(-c4cccc(C(F)(F)F)c4)n3n2)CC1
remaining activity (Serine/threonine-protein kinase N3 (PKN3, Homo sapiens, UniProt Q6P5Z2); enzyme activity, inhibitor; 1 µM): 40.2%

CC/C=C1\CCn2c1nc(=O)c1c(Cl)cccc12
ΔTm (PBRM1 bromodomain; thermal stability, DSF; 100 µM): 5.03 °C

Cc1cc2c(cc1N1C(=O)c3cccc4c(Cl)ccc(c34)C1=O)n(C)c(=O)n2C
ΔTm (Protein polybromo-1, BD1 (PBRM1, Homo sapiens, UniProt Q86U86); thermal stability, DSF; 10 µM): -1.1 °C

Cc1cnc(Nc2ccc(OCCN3CCCC3)cc2)nc1Nc1cccc(S(=O)(=O)NC(C)(C)C)c1
ΔTm (PBRM1 BD2; thermal stability, DSF; 10 µM): 0.23 °C

CCC(/C=C1\CCn2c1nc(=O)c1c(Cl)cccc12)CC
ΔTm (PBRM1 bromodomain; thermal stability, DSF; 100 µM): 10.3 °C
